Compound activity deposited in PubChem by The Scripps Research Institute Molecular Screening Center.
This is a sample that favours compounds with a hit; in the whole collection about 4.5% have one here.
OX1R antag-1: blocks the human orexin 1 receptor; CHO/OX1R cells, Fluo-8 calcium fluorescence, orexin A; inhibition, % at 5 µM; 330,000 compounds, 0.43% hits; AID 434989;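 active = inhibition above its plate's threshold, mean inhibition of all tested compounds on the plate plus 3 SD, cut at about 37% in these data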;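 also: 0% = orexin A challenge wells and 100% = SB-334867-A antagonist wells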
Target sequence (O43613 whole entry, looked up): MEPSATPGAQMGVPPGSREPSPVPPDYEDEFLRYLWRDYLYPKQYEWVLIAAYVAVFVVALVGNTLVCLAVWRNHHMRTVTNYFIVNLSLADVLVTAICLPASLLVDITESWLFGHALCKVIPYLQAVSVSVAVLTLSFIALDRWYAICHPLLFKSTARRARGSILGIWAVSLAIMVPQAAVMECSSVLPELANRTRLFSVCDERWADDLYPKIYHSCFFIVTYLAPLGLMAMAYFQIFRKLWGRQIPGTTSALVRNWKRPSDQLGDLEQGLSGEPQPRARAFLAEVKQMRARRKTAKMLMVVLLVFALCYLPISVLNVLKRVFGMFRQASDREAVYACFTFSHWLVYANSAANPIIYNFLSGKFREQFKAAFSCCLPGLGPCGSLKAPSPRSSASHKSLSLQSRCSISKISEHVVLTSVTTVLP
CHO parental Ca: counter-screen for OX1R antagonists: effect in parental CHO cells; parental CHO-K1, ATP-induced calcium, Fluo-8 fluorescence; inhibition, % at 5.6 µM; 330,000 compounds, 0.63% hits; AID 463079;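 active = inhibition above that plate's mean sample inhibition plus 3 SD, cut at about 26% in these data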;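 also: 0% = ATP-challenged DMSO wells and 100% = DMSO wells without ATP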
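Measured by: calcium-sensitive Fluo-8 fluorescence / Test system: CHO parental line / Controls: ATP-challenged DMSO wells low, unchallenged DMSO wells high / Measure: % inhibition / Compound: single nominal dose of 5.6 µM per compound / Replicates: single well per compound, no replicates / Reagent: ATP as calcium-mobilizing challenge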
GPR7 antag: blocks human GPR7 receptor signaling; P48145; AID 1861; GPR7-expressing cells, fluorescence antagonist assay; inhibition, % at 4.4 µM; 290,000 compounds, 1.1% hits; in the data active = inhibition above about 16%, passing the limit was not always enough;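 also: cells stimulated with the agonist NPW; 0% = agonist with vehicle and 100% = vehicle without agonist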
TAAR1 ag: human TAAR1 agonism | Q96RJ0 | CHO RD-HGA16 TAAR1, Fluo-8 calcium fluorescence; vehicle wells 0%, saturating PEA agonist 100% | activation, % at 3 µM | 360,000 compounds, 0.99% hits;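 active = activation above the mean activation of all test compounds in the run plus 3 SD, cut at about 38% in these data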
Target sequence (Q96RJ0 whole entry, looked up): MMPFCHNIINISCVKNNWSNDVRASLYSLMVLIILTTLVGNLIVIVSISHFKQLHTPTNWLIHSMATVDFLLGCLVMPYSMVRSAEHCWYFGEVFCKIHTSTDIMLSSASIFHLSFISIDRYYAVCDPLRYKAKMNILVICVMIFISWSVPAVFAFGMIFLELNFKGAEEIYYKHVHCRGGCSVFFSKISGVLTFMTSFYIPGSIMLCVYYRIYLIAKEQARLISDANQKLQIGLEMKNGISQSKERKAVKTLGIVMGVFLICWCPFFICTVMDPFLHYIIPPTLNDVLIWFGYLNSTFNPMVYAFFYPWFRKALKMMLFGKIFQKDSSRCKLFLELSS
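System: CHO-derived RD-HGA16 cells with stable Gα16 and human TAAR1. Times: 17-24 h plating, Fluo-8 75 min 37 °C, 30 min RT. Measured by: calcium-sensitive Fluo-8 signal, excitation 470-495, emission 515-575 nm. Read-out basis: % activation relative to PEA EC100 response. Control set: DMSO and PEA EC100. Repeats: no replicates (n 1).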
TAAR1 antag: antagonists of human TAAR1. CHO RD-HGA16 TAAR1, Fluo-8 calcium fluorescence, antagonist. inhibition, % at 3 µM. Q96RJ0. 360,000 compounds, 1.5% hits;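 active = inhibition above a per-plate cutoff, the mean inhibition of test compounds on that plate plus 3 SD, cut at about 49% in these data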;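 also: 0% = DMSO plus EC80 beta-PEA response and 100% = DMSO alone without agonist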
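Assay system: CHO-derived RD-HGA16 cells stably expressing human TAAR1 plus Gα16. Timing: 140 s kinetic read after compound, 140 s after agonist. Technique: kinetic Fluo-8 calcium fluorescence measurement. Measure: % inhibition of agonist calcium response.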
OX1R antag-2: OX1R (human) antagonism; OX1R-expressing cells, FRET antagonist read-out; 330,000 compounds, 1.8% hits; O43613; AID 485270; inhibition, % at 6.6 µM; in the data active = inhibition mostly above about 38%, no sharp cut-off; inactive = mostly below about 40%;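 also: 0% = agonist challenge alone and 100% = reference antagonist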
* = called active by the depositor; / = no result shown.

SMILES | OX1R antag-1 | CHO parental Ca | GPR7 antag | TAAR1 ag | TAAR1 antag | OX1R antag-2
COc1ccc(CNS(=O)(=O)c2cc(CN3C(=O)c4cccnc4C3=O)ccc2OC)cc1 | -17.7 | -23.2 | -9.3 | 1.1 | -2.8 | 16.4
Cc1cc(C)cc(-n2ncc3c2CCCC3NC(=O)CN2CCCCC2=O)c1 (stereo unspecified) | -16.4 | -14.7 | -5.3 | -0.6 | 6.2 | 9.7
CCC(=O)Nc1ccccc1Sc1ncnc2scc(-c3ccccc3)c12 | -23.2 | -21.8 | -0.7 | 0.9 | -15.0 | 22.6
N#CC1=C(N)SC(N)=C(C#N)C1CCc1ccccc1 | -3.2 | 16.6 | -0.3 | 30.0 | 37.0 | 36.5
CCN(CC(O)Cn1c2ccccc2c2ccccc21)S(=O)(=O)c1ccc(C)cc1 (stereo unspecified) | 1.0 | -20.4 | -9.3 | 8.9 | 22.7 | 11.4
Cc1ccc(CN2CCN(Cc3cccn3-c3ccccn3)CC2CCO)o1 (stereo unspecified) | -14.4 | -7.3 | -16.7 | 6.1 | 5.6 | 3.5
CCc1ccc(C2C(C#N)=C(N)SC(N)=C2C#N)cc1 | -2.7 | 9.0 | -6.9 | 43.3* | 31.7 | 26.3
CCc1nnc(NC(=O)C2c3ccccc3Oc3ccccc32)s1 | -27.6 | -40.7 | -8.5 | 51.2* | -24.4 | -7.2
C=CCNC(=O)O/N=C/c1csc([N+](=O)[O-])c1 | -4.3 | -11.9 | -1.4 | 0.3 | -1.1 | 41.9*
Cc1cc(/C=C2\SC(=S)N(C)C2=O)c(C)n1-c1ccccc1O | 51.5* | 36.4* | / | 5.8 | 43.7 | 34.0
Cc1ccc(CCNC(=O)Cn2ccc3cc(S(=O)(=O)N4CCCC4)ccc32)cc1 | 21.7 | -18.7 | 3.6 | 1.0 | 3.3 | 56.0*
CCC(C)(C(=O)NC1CCCC1)N(Cc1cccs1)C(=O)Cc1cccs1 (stereo unspecified) | -23.5 | -8.3 | 42.5* | 2.6 | -4.8 | 24.1
Cc1cc(C(=O)COC(=O)c2ccc(CO)cc2)c(C)n1CC1COc2ccccc2O1 (stereo unspecified) | -6.6 | 2.2 | 14.8 | 22.8 | 49.5* | 6.3
CCC(C)Sc1cc(-c2nc3ccc(C)cn3c2NCc2ccccc2)ccc1OC (stereo unspecified) | 72.6* | 97.0* | / | 3.5 | 72.2* | 54.3
CCCc1c(-c2cccc(Cl)c2)ncn1CCc1ccccc1OC | / | / | / | 18.9 | 53.2* | /
Cc1cc(C)cc(N(C(=O)Cc2cccs2)C(C(=O)NC2CCCCC2)c2ccccn2)c1 (stereo unspecified) | -5.7 | -16.8 | -6.5 | 4.0 | -13.2 | 64.9*
CCc1ccc(OCC(=O)Nc2ccc(S(=O)(=O)Nc3ccccn3)cc2)cc1 | -13.8 | 6.2 | -18.6 | 18.3 | -0.8 | 2.0
COCCCNC(=O)/C(C#N)=C1\N=C(NC(=O)c2cccs2)c2ccccc21 | -17.0 | -3.5 | -10.8 | 9.8 | 26.5 | 47.3*
COc1ccc(NC(=O)CN(C)C(=O)c2cc(-c3cccs3)nn2-c2ccccc2)cc1 | -23.6 | -1.9 | / | 8.8 | 54.6* | 16.2
COc1cccc(Cn2c(N)c(C#N)c3nc4ccccc4nc32)c1OC | 2.2 | -11.2 | 0.0 | 3.7 | 5.5 | 46.3*
O=C(COC(=O)Cc1c[nH]c2ccccc12)Nc1cc(S(=O)(=O)N2CCOCC2)ccc1Cl | -17.6 | -10.8 | / | 13.3 | 34.7 | 6.0
O=[N+]([O-])c1ccccc1-c1cc(-c2cc(Cl)ccc2O)n[nH]1 | 16.9 | 28.4 | 3.3 | 24.2 | 36.6 | 22.6
CCOC(=O)c1c(C)cc(O)cc1O | / | / | / | 0.1 | -15.9 | /
CCOC(=O)c1c(NC(=O)CSc2nnc(C)s2)sc2c1CCC(C)C2 (stereo unspecified) | -24.1 | -23.2 | -0.5 | 28.5 | 3.1 | -2.5
COc1ccccc1NC(=O)CSc1nnc(-c2ccc(C)cc2)o1 | -11.2 | 3.6 | 3.4 | 2.9 | 0.5 | 4.2
SMILES | OX1R antag-1 | CHO parental Ca | GPR7 antag | TAAR1 ag | TAAR1 antag | OX1R antag-2
O=C(COC(=O)c1cc(-c2cccs2)nn1-c1ccccc1)Nc1ccc(F)c([N+](=O)[O-])c1 | -19.4 | -4.3 | 6.2 | 7.4 | 49.2* | 25.2
Cn1c(=O)c2c(ncn2CC(=O)N/N=C/C(Br)=C/c2ccccc2)n(C)c1=O | -12.7 | -15.6 | -1.4 | 4.8 | 2.0 | 15.2
Cc1cc(C)c2nc(N3CCC(C(=O)NCCCN4CC(C)CC(C)C4)CC3)sc2c1 (stereo unspecified) | -22.8 | -14.7 | 22.0 | 0.5 | -12.1 | 12.8
O=[N+]([O-])c1ccc(N2CCc3ccccc3C2)cc1 | 5.0 | -4.4 | -9.8 | 7.1 | 4.0 | 52.0*
CN1CCN(S(=O)(=O)c2ccc(NC(=O)c3ccc(Br)s3)cc2)CC1 | -9.5 | -11.3 | 18.0* | 9.1 | 10.9 | -1.1
O=C(Nc1nnc(C2=COCCO2)o1)c1ccc([N+](=O)[O-])cc1 | -8.1 | -7.9 | -2.7 | 0.1 | -3.6 | 52.1*
COC(=O)[C@@]12C[C@@H](CC(=O)NCCC(C)C)C(=O)N(CCc3ccc(OC)c(OC)c3)C1=CCC(C)(C)C2 | / | / | / | 3.1 | -6.9 | /
Cc1cccc(C(=O)NNC(=O)c2ccccc2)c1 | -6.6 | -2.9 | 5.2 | 1.6 | 2.2 | -2.1
O=C(NC(=S)Nc1cccnc1Cl)c1ccc(F)cc1 | -11.5 | -2.0 | 4.6 | -5.5 | 4.7 | 5.6
O=C(CN1C(=O)c2cccc3cccc(c23)C1=O)N1CCCCCC1 | 5.6 | -11.2 | -1.6 | 3.0 | -10.0 | 56.0*
NC(=O)c1c(NC(=O)c2ccc(F)cc2)sc2c1CCC2 | -4.3 | -21.2 | -14.0 | 0.4 | 11.2 | 51.1*
CC(O)(c1ccc(F)c(F)c1)c1nc(-c2ccc3ccccc3c2)cs1 (stereo unspecified) | / | / | / | 1.4 | -11.6 | /
COc1ccccc1-c1cc(NC=O)c2ncc(-c3cccc(C(=O)N(C)C)c3)n2c1 | / | / | / | 12.8 | 22.9 | /
Cc1ccc2ncc(S(=O)(=O)c3ccccc3)c(N3CCCCC3C)c2c1 (stereo unspecified) | -22.6 | 43.6* | -23.0 | -1.8 | -16.4 | 32.8
CCN(CC(=O)Nc1c(Cl)cccc1Cl)C(=O)C1CCN(c2ncnc3sc(C)c(C)c23)CC1 | / | / | / | 4.7 | 2.8 | /
COc1ccc(Br)cc1/C=C/C(=O)c1ccc(NC(C)=O)cc1 | -5.5 | -5.7 | 5.7 | 12.6 | 56.1* | 57.7
Cc1ccc(/C=N/Nc2nncn2N)cc1 | 1.1 | -4.3 | -10.2 | -1.8 | 9.4 | 43.3*
CC(C(=O)NC1CCCC1)N(C(=O)Cn1nnc(-c2ccc(F)cc2)n1)c1ccccc1F (stereo unspecified) | -16.1 | -27.7 | -13.6 | 19.2 | 51.6* | 20.3
O=C(Nc1ccc(N2CCOCC2)c(Cl)c1)c1ccc(Br)o1 | 15.1 | 0.6 | -8.0 | 18.0 | 60.3* | 15.8
COc1ccc(C(=O)NCC(=O)N=Nc2c(O)n(C)c3ccccc23)cc1OC | -7.3 | -23.4 | -5.4 | 4.1 | -12.2 | 56.7*
CC(=O)Nc1ccc(S(=O)(=O)N2CCN(CC3CC4C=CC3C4)CC2)cc1 (stereo unspecified) | -5.8 | -12.5 | 13.9 | 3.9 | 17.9 | -18.2
COc1cc(/C=N/n2c(C)nnc2C)cc(OC)c1OC | -1.5 | -14.3 | -12.5 | 6.2 | -6.9 | -0.1
CCc1c(C(=O)Nc2ccc(OC)c(Cl)c2)[nH]c(C)c1C(C)=O | 49.5* | 32.2* | -6.8 | 15.0 | 20.1 | 89.1*
O=S1(=O)CC(N2CCCCC2)C1CN1CCCCC1 (stereo unspecified) | / | / | / | 6.7 | -29.4 | /
O=C(NCCN1CCCC(O)C1)c1cc(COc2cccc(C(F)(F)F)c2)on1 (stereo unspecified) | / | / | / | 4.1 | -21.9 | /
